Laboratory results published in ChEMBL document CHEMBL1122501, “Potential antiatherosclerotic agents. 2. (Aralkylamino)- and (alkylamino) benzoic acid analogues of cetaben” (1983).

Experiments:
[1] = molecular target: T1, Sterol O-acyltransferase 1 (Rattus norvegicus) (UniProt O70536); assay: In vitro inhibitory activity against acyl coenzyme A:cholesterol acyltransferase (ACAT); parameters: concentration or dose not given beside the values; settings: concentration not given here
T1 sequence (whole entry): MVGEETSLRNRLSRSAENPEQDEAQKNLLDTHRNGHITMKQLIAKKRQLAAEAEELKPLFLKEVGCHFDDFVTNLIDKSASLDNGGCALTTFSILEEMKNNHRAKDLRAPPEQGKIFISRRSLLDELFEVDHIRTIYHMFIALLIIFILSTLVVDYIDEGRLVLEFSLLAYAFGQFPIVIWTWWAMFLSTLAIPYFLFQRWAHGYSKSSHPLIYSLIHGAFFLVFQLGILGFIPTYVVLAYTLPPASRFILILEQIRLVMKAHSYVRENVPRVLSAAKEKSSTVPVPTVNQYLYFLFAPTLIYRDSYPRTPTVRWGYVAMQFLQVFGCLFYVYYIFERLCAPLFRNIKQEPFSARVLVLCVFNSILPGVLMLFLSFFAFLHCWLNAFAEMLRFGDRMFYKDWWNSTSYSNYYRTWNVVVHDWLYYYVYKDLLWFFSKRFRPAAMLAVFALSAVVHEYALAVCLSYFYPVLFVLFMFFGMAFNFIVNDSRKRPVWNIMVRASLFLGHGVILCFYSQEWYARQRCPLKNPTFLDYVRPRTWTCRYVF
In short: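 ACAT enzyme from rat adrenal homogenate in 0.2 M KH2PO4 buffer pH 7.4, 1000g 15 min 5 °C supernatant (microsomal fraction). Supernatant + BSA (50 mg/mL) + compound at final 5.2 μg/mL + buffer preincubated 10 min 37 °C; [14C]oleoyl-CoA (0.4 μCi) added, 30 min 37 °C. Lipids extracted, TLC; cholesteryl ester zone counted. Mean % inhibition vs no-compound control; Student's t test.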

Rattus norvegicus [2] = assay: In vivo Triglyceride lowering activity at dose as 0.03 % of the diet.; assay type: functional
In short: (§1)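 Male CFE or CD-1 Sprague-Dawley rats, 140-150 g; 8 per control group, 4 per test group. Compound mixed into ground chow (w/w) via MeOH-CHCl3 (1:3) solution, solvent evaporated; controls got solvent-treated chow. Fed ad libitum 5 days, food intake monitored, killed fed and bled. Serum sterols and triglycerides by adapted autoanalyzer methods; mean percent of control, Student's t test.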

Rattus norvegicus [3] = assay: In vivo Sterol lowering activity at dose as 0.01 % of the diet.; assay type: functional; in short: as §1
Rattus norvegicus [4] = assay: In vivo Sterol lowering activity at dose as 0.03 % of the diet.; assay type: functional; in short: as §1
Rattus norvegicus [5] = assay: In vivo triglyceride lowering activity, dosed at 0.01 % of the diet.; assay type: functional; in short: as §1
Rattus norvegicus [6] = assay: In vivo triglyceride lowering activity, dosed at 0.10 % of the diet.; assay type: functional; in short: as §1
Rattus norvegicus [7] = assay: In vivo Sterol lowering activity at dose as 0.10 % of the diet.; assay type: functional; in short: as §1
Rattus norvegicus [8] = assay: In vivo triglyceride lowering activity, dosed at 0.03 % of the diet; assay type: functional; in short: as §1
Rattus norvegicus [9] = assay: In vivo Triglyceride lowering activity at dose as 0.01 % of the diet; assay type: functional; in short: as §1
Rattus norvegicus [10] = assay: In vivo triglyceride lowering activity dosed at 0.10 % of the diet; assay type: functional; in short: as §1
Rattus norvegicus [11] = assay: In vivo sterol lowering activity dosed at 0.10 % of the diet; assay type: functional; in short: as §1

Row | SMILES | inhibition [1] [%] | Diet (Rattus norvegicus [2]) [%] | serum sterol, percent of control (Rattus norvegicus [3]) [%] | serum sterol level, percent of control (Rattus norvegicus [4]) [%] | Diet (Rattus norvegicus [5]) [%] | Diet (Rattus norvegicus [6]) [%] | serum sterol, percent of control (Rattus norvegicus [7]) [%] | serum triglycerides, percent of control (Rattus norvegicus [8]) [%] | Diet (Rattus norvegicus [9]) [%] | serum triglycerides, percent of control (Rattus norvegicus [10]) [%] | serum sterol, percent of control (Rattus norvegicus [11]) [%] | Diet (Rattus norvegicus [7]) [%]
1 | CCOC(=O)c1ccc(NCc2cccs2)cc1 | 44 | 78 | 104 | 98 | 94 |  |  |  |  |  |  | 
2 | O=C(/C=C/c1ccc(Cl)cc1)Nc1ccc(C(=O)O)cc1 | 41 | 109 | 100 | 100 | 94 | 116 | 120 |  |  |  |  | 
3 | CCOC(=O)c1ccc(NC(=O)CCc2ccc(C)cc2)cc1 | 25 | 64 | 97 | 99 | 73 | 69 | 88 |  |  |  |  | 
4 | O=C(CCc1ccc(Cl)cc1)Nc1ccc(C(=O)O)cc1 | 33 | 115 | 104 | 104 | 100 | 100 | 96 |  |  |  |  | 
5 | O=C(O)c1ccc(NCCCCCC(O)c2ccc(Cl)cc2)cc1 (configuration not stated) | 30 | 90 | 100 | 100 | 85 |  | 86 |  |  | 72 |  | 
6 | O=C(O)c1cccc(NCCCc2ccc(Cl)cc2)c1 | 0 | 93 | 103 | 89 | 80 |  | 92 |  |  | 37 |  | 
7 | O=C(OCC(O)CO)c1ccc(NCCCc2ccccc2)cc1 (configuration not stated) | 21 | 92 | 90 | 85 |  |  |  |  | 57 | 49 | 74 | 
8 | Nc1ccccc1CCCNc1ccc(C(=O)O)cc1 | 15 | 84 | 121 | 96 | 99 | 92 | 84 |  |  |  |  | 
9 | CCOC(=O)c1ccc(NCCCCCCc2ccco2)cc1 | 37 |  | 95 | 103 |  |  | 90 | 64 | 68 | 60 |  | 
10 | O=C(O)c1ccc(NCCCc2ccccc2[N+](=O)[O-])cc1 | 2 | 103 | 88 | 83 | 84 |  |  |  |  | 77 | 83 | 
11 | O=C(O)c1ccc(NCCCc2cccc(F)c2)cc1 | 18 |  | 94 | 97 |  |  |  | 61 | 53 | 35 |  | 90
12 | O=C(O)c1ccc(NCCCc2c(Cl)cccc2Cl)cc1 | 21 |  |  |  |  | 82 | 106 |  |  |  |  | 
13 | COc1ccc(CCCNc2ccc(C(=O)O)cc2)cc1 | 38 | 89 | 89 | 86 | 82 | 91 |  |  |  |  | 70 | 
14 | CCOC(=O)c1ccc(NCCCCCCc2ccc(Cl)cc2)cc1 | 30 |  | 99 | 95 |  |  | 85 | 68 | 73 | 50 |  | 
15 | Cc1ccc(CCCNc2ccc(C(=O)O)cc2)cc1 | 49 |  | 90 | 98 |  |  | 110 | 54 | 63 | 50 |  | 
16 | CCOC(=O)c1ccc(NCCc2ccc(Cl)cc2)cc1 | 37 | 90 | 115 | 113 |  |  | 97 |  | 70 | 60 |  | 
17 | CCOC(=O)c1ccc(NCCCCCC(=O)c2ccc(Cl)cc2)cc1 | 50 |  | 98 | 92 | 76 | 79 | 99 | 56 |  |  |  | 
18 | CC(C(=O)O)c1ccc(NCCCc2ccc(Cl)cc2)cc1 (configuration not stated) | 14 |  | 94 | 96 |  |  |  | 63 | 63 | 33 | 62 | 

Now from value to compound, other results behind:

Row | inhibition [1] [%] | SMILES | Diet (Rattus norvegicus [2]) [%] | serum sterol, percent of control (Rattus norvegicus [3]) [%] | serum sterol level, percent of control (Rattus norvegicus [4]) [%] | Diet (Rattus norvegicus [5]) [%] | Diet (Rattus norvegicus [6]) [%] | serum sterol, percent of control (Rattus norvegicus [7]) [%] | serum triglycerides, percent of control (Rattus norvegicus [8]) [%] | Diet (Rattus norvegicus [9]) [%] | serum triglycerides, percent of control (Rattus norvegicus [10]) [%] | serum sterol, percent of control (Rattus norvegicus [11]) [%] | Diet (Rattus norvegicus [7]) [%]
19 | 85 | CCOC(=O)C(C)c1ccc(NCCCc2ccc(Cl)cc2)cc1 (configuration not stated) |  | 86 | 89 |  |  | 75 | 48 | 57 | 42 |  | 
20 | 23 | CCOC(=O)c1ccc(NC/C=C/c2ccc(Cl)cc2)cc1 |  | 93 | 100 |  |  | 78 | 45 | 64 | 46 |  | 
21 | 21 | O=C(O)c1ccc(NCCCCCCc2ccco2)cc1 | 61 | 91 | 87 | 67 |  |  |  |  | 51 | 86 | 
22 | 9 | O=C(O)Cc1ccc(NCCCc2ccc(Cl)cc2)cc1 | 95 | 83 | 85 | 111 |  | 82 |  |  | 61 |  | 
23 | 6 | O=C(O)c1ccc(NCCc2ccc(Cl)cc2)cc1 | 91 | 106 | 90 | 114 |  | 105 |  |  | 67 |  | 
24 | 18 | O=C(CCCCCc1ccc(Cl)cc1)Nc1ccc(C(=O)O)cc1 | 104 | 86 | 93 | 96 | 90 | 99 |  |  |  |  | 
25 | 43 | CCOC(=O)c1ccc(NCCCc2ccccc2N)cc1 | 97 | 103 | 96 | 83 |  | 98 |  |  | 69 |  | 
26 | 43 | CCOC(=O)c1ccc(NCCCc2ccc(Cl)c(Cl)c2)cc1 | 98 | 86 | 98 | 90 |  | 90 |  |  | 66 |  | 
27 | 50 | CCOC(=O)c1cccc(NCCCc2ccc(Cl)cc2)c1 |  | 96 | 93 |  |  | 96 | 62 | 75 | 59 |  | 
28 | 91 | CCOC(=O)Cc1ccc(NCCCc2ccc(Cl)cc2)cc1 |  | 103 | 91 | 119 | 67 | 91 | 126 |  |  |  | 
29 | 30 | CCOC(=O)c1ccc(NC(=O)CCc2ccc(Cl)cc2)cc1 | 101 | 101 | 107 |  |  | 99 |  | 85 | 66 |  | 
